Screens from PubChem.
Shown are actives, neighbours in structure and some others; about 3.7% of the full set was active somewhere.
KCNQ1 inh – inhibitors of human KCNQ1 channel, primary screen, cell-based, thallium flux, high-throughput; CHO-K1 KCNQ1, FluxOR thallium flux fluorescence; hits give high values; B-score at 10 µM; actives 1.3% (n = 310,000); AID 2642, 2010;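 active = compounds whose thallium flux B-score, printed positive for inhibition, exceeds three library SD while starting fluorescence stays within three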;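 also: channel opened by potassium depolarization with thallium stimulus after 20 min compound exposure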
KCNQ1 pot – potentiators or activators of KCNQ1 channel, primary screen, cell-based, thallium flux, high-throughput | Potassium voltage-gated channel subfamily KQT member 1 (Homo sapiens), P51787 | CHO-K1 KCNQ1, thallium flux FluxOR fluorescence; hits give high values | B-score at 10 µM | actives 0.35% (n = 310,000) | AID 2648, 2010;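 active = fluorescence ratio B-score, a plate-corrected score, at least three library SD, with initial intensity B-score within 5 SD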
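Assay system: stable KCNQ1 CHO-K1 line; medium: assay buffer, equal DMSO in all wells; timing: 90 min dye loading and 20 min compound exposure, both at room temperature; technique: kinetic FluxOR thallium fluorescence, 10-s 1-Hz baseline, 110-s post-stimulus read; read-out basis: B score of baseline-normalized fluorescence ratio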
hERG rescue – hERG rescue from dofetilide block, primary screen, cell-based, CHO-hERG, FluxOR thallium flux, dofetilide IC70; dofetilide IC70 present; activation (rescue from dofetilide block), less the hit threshold, % at 10 µM; actives 0.51% (n = 310,000); AID 1511, 2009;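 active = activation above the mean of controls blocked by dofetilide plus 5 SD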;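 also: thallium influx through hERG after potassium depolarization seen as dye fluorescence rise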
Target sequence (Q12809 whole entry, looked up): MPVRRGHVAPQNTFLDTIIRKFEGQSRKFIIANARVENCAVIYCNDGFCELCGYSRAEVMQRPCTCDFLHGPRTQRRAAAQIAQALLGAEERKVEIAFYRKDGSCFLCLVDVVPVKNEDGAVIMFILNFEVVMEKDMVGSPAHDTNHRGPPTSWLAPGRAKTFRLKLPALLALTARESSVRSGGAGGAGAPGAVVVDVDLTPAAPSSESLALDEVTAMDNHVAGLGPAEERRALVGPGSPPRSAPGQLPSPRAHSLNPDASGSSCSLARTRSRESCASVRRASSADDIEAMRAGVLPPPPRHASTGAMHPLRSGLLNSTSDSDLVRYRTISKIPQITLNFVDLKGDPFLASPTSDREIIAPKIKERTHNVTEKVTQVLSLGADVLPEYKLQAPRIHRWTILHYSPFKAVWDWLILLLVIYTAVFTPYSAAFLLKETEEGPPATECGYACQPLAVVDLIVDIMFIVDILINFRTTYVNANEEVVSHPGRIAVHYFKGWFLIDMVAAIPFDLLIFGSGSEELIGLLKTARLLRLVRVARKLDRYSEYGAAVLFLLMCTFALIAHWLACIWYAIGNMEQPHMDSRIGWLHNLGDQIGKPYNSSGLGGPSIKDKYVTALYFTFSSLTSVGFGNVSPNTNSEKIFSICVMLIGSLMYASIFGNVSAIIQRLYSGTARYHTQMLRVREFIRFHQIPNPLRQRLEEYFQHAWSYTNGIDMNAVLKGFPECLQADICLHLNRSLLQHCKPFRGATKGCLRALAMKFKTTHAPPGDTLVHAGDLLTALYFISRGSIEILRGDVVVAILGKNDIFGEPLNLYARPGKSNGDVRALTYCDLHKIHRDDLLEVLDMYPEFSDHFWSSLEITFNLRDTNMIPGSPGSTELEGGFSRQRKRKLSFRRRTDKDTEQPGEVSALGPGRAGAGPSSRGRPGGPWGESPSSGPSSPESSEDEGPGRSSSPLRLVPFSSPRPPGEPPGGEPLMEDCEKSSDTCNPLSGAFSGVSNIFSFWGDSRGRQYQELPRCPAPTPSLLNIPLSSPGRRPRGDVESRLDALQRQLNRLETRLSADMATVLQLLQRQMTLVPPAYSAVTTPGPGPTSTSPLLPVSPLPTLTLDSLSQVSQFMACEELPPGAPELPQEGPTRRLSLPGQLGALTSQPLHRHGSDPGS
Kir21 block – inhibitors of mouse Kir2.1 inward-rectifier potassium channel; Inward rectifier potassium channel 2 (Mus musculus), P35561; HEK293-Kir2.1, FluxOR thallium flux fluorescence; hits give low values; B-score at 10 µM; actives 0.85% (n = 310,000);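 active = fluorescence ratio B-score at or below minus 3 SD of library scores, with starting-brightness B-score within 2 SD, cut at about -4.2 in these data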;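 also: channel flux triggered by added potassium and thallium sulfate stimulus; B-score of peak minus minimum fluorescence over baseline after thallium stimulus; more negative B-score means stronger Kir2.1 block with less thallium influx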
KCNK3 inh – human KCNK3 channel inhibitors, primary screen, CHO cells, FluxOR thallium flux, B-score | actives 0.84% (n = 340,000) | FluxOR fluorescence; hits give low values | AID 602410, 2012 | B-score at 10 µM | Potassium channel subfamily K member 3 (Homo sapiens), O14649;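 active = B-score under library mean minus 4 SD, starting fluorescence ratio at most library mean plus 5 SD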;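 also: more negative B-score means stronger inhibition of thallium flux through KCNK3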
KCNK9 inh – KCNK9 potassium channel inhibitors, primary screen, HEK293 cells, thallium flux | actives 1.2% (n = 310,000) | Potassium channel subfamily K member 9 (Homo sapiens), Q9NPC2 | B-score at 10 µM | FluxOR thallium flux fluorescence; hits give low values;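 active = ratio B-score over 3 SD below the library mean, with starting fluorescence within 5 SD of its mean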;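 also: negative B-score means less thallium flux so channel inhibition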
KCNQ1 block val – KCNQ1 potassium channel inhibitors, confirmation, cell-based, Tl flux, duplicate; shares compounds with KCNQ1 inh; actives 93% (n = 1,600); KCNQ1 cell line, FluxOR thallium flux fluorescence; inhibition, % at 10 µM;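 active = primary screen active, with duplicate mean exceeding buffer control mean plus 3 SD of buffer wells, cut at about 28% in these data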
CHO Tl flux – thallium flux effects in parental CHO cells, counter-screen for KCNQ1 inhibitor project, cell-based, Tl flux. AID 588366, 2011. shares compounds with KCNQ1 inh. fluorescence ratio (Tl flux) at 10 µM. actives 21% (n = 1,600). parental CHO-K1, FluxOR thallium flux fluorescence ratio; hits give low values; zero means no signal rise above baseline;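 active = mean of duplicate thallium-flux fluorescence ratios in parental host cells more than 5 SD below the buffer control mean, cut at about 0.38 in these data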;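 also: ratio is peak minus minimum fluorescence divided by baseline fluorescence; actives read low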
KCNQ1 ephys val – KCNQ1 channel inhibitors, confirmation, orthogonal assay, cell-based, automated electrophysiology. shares compounds with KCNQ1 inh. KCNQ1-CHO cells, automated patch clamp current. calls only at 10 µM. actives 20% (n = 490). AID 624120, 2012;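 active = KCNQ1 current drop exceeding 3 SD of negative control wells, seen in both duplicate runs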;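 also: steady state current during a 2 s step from -80 to +40 mV; negative values mean current inhibition and positive values mean potentiation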
KCNQ2 inh – KCNQ2 channel inhibition, selectivity assay for KCNQ1 inhibitor project, cell-based; shares compounds with KCNQ1 inh; KCNQ2 cells, FluxOR thallium flux fluorescence; inhibition, % at 10 µM; actives 71% (n = 1,600); AID 651746, 2012;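 active = mean percent inhibition of the KCNQ2 thallium signal more than 5 SD above the buffer-only control wells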;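 also: KCNQ2 expressed in CHO cells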
KCNQ1-KCNE1 inh – KCNQ1/KCNE1 channel inhibition, selectivity assay for KCNQ1 inhibitor project, CHO-K1 cells, thallium flux, FluxOR; FluxOR thallium flux fluorescence; inhibition, % at 10 µM; actives 77% (n = 1,600); shares compounds with KCNQ1 inh; AID 652147, 2013;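 active = mean percent inhibition of duplicate wells above the buffer-only control mean plus 3 SD of those controls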
Of the large screens only hits and unclear results are named; the others gave an inactive call (follow-up assays come after a bar, where shown).

CCCc1cc(NCc2ccccn2)n2nc(C)c(-c3ccccc3)c2n1	KCNQ1 inh 8 | KCNQ1 block val 56 | CHO Tl flux inactive | KCNQ2 inh 108% | KCNQ1-KCNE1 inh 84%
COc1ccc(C(=O)C2CCCN(C(=O)c3ccc4nccnc4c3)C2)c(C)c1 (stereo not drawn)	none
COC(=O)c1[nH]c2cc(C)ccc2c1NC(=O)CN1CCCc2ccccc21	KCNQ1 inh 8 | KCNQ1 block val 72 | CHO Tl flux inactive | KCNQ2 inh 93% | KCNQ1-KCNE1 inh 82%
Cc1ccc(SCCNC(=S)Nc2cc(C)cc(C)c2)cc1	KCNQ1 inh 9 | KCNQ1 block val 69 | CHO Tl flux inactive | KCNQ2 inh 71% | KCNQ1-KCNE1 inh 77%
CCc1ccc(NC(=O)[C@H](C)NC(=O)C2CCN(C(=O)[C@@H](N)C(C)C)CC2)cc1	none
COc1ccc(Nc2nc(-c3cccs3)nc3ccccc23)c(OC)c1	KCNQ1 inh 8 | KCNQ1 block val 132 | CHO Tl flux 0.33 | KCNQ2 inh 131% | KCNQ1-KCNE1 inh active
O=C(c1cccc(NS(=O)(=O)c2ccc(F)c(F)c2)c1)N1CCN(C(c2ccccc2)c2ccccc2)CC1	KCNQ1 inh 11 | KCNQ1 block val 131 | CHO Tl flux inactive | KCNQ1 ephys val inactive | KCNQ2 inh 109% | KCNQ1-KCNE1 inh 155%
COc1ccc(Nc2cc(C(=O)N3CCc4ccccc4C3)c3ccccc3n2)c(OC)c1	KCNQ1 inh 7 | KCNQ1 block val 135.0 | CHO Tl flux inactive | KCNQ1 ephys val inactive | KCNQ2 inh 129.7% | KCNQ1-KCNE1 inh 175.5%
Cc1cccc(C)c1NC(=S)NCCSc1ccc(Cl)cc1	KCNQ1 inh 6 | KCNQ1 block val 90 | CHO Tl flux inactive | KCNQ1 ephys val inactive | KCNQ2 inh 110% | KCNQ1-KCNE1 inh 96%
Cc1ccc(N(CCCCN2C(=O)c3ccccc3C2=O)C(=O)c2ccc(Cl)s2)cc1	KCNQ1 inh 9 | KCNQ1 block val 78 | CHO Tl flux inactive | KCNQ2 inh 71% | KCNQ1-KCNE1 inh 34%
Cc1ccc2nc(COC(=O)c3cnccn3)cc(=O)n2c1	none (no result: KCNQ1 inh, KCNQ1 pot, hERG rescue, Kir21 block, KCNK9 inh)
O=C(c1ccccc1)N1N=C(c2cccs2)CC1c1ccccc1O (stereo not drawn)	none
CC(=O)Nc1nn(C)c2nc3ccc(C)cc3cc12	none
O=C(c1ccccc1)N1CCN(c2ccc([N+](=O)[O-])c(NCC3CCCO3)c2)CC1 (stereo not drawn)	none
